According to ChEMBL document CHEMBL1144498, “A two stage click-based library of protein tyrosine phosphatase inhibitors” (Bioorg Med Chem, 2007):

Legend:
[1] = Inhibition of Yersinia pestis protein tyrosine phosphatase 1B
Outline: (§1)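 p-NPP hydrolysis at room temperature in 50 mM 3,3-dimethylglutarate pH 7.0, 1 mM EDTA, 50 mM NaCl, 10% DMSO. Substrate was held at Km: Yersinia PTP 2.9, PTP1B 2.0, TCPTP 2.1, CD45 7.0 mM. Initial rates came from absorbance at 405 nm, 10–130 s after mixing. IC50 was obtained by Dixon analysis.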

Yersinia pestis [2] = experiment: Inhibition of Yersinia pestis protein tyrosine phosphatase at 10 uM
Outline: (§2)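 Single-concentration percent inhibition screen with p-NPP substrate, 2.9 mM for Yersinia PTP and 2.0 mM for PTP1B. Buffer was 50 mM 3,3-dimethylglutarate pH 7.0 with 1 mM EDTA, 50 mM NaCl and 10% DMSO, at room temperature. Initial hydrolysis rates were read at 405 nm from 10 to 130 s.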

[3] = Inhibition of Yersinia pestis protein tyrosine phosphatase; outline: as §1
[4] = Inhibition of Yersinia pestis Protein tyrosine phosphatase TC; outline: as §1
[5] = Inhibition of Yersinia pestis protein tyrosine phosphatase CD45; outline: as §1
Yersinia pestis [6] = experiment: Inhibition of Yersinia pestis protein tyrosine phosphatase at 100 uM; outline: as §2

Compound | IC50 [1] | inhibition (Yersinia pestis [2]) | IC50 [3] | IC50 [4] | IC50 [5] | inhibition (Yersinia pestis [6])
O=C(O)C(=O)c1ccc(-n2cc(C(=O)N[C@@H](Cc3c[nH]c4ccccc34)Cn3cc(-c4ccc(-c5cn(C[C@H](Cc6c[nH]c7ccccc67)NC(=O)c6cn(-c7ccc(C(=O)C(=O)O)cc7)nn6)nn5)cc4)nn3)nn2)cc1 | 2.1 µM | > 60% | 0.55 µM | 0.71 µM | 8.4 µM | –
C#Cc1cccc(C#C)c1 | – | – | – | – | – | > 60%
O=C(O)C(=O)c1ccc(-n2cc(C(=O)N[C@H](CO)Cc3c[nH]c4ccccc34)nn2)cc1 | 500 µM | – | 58 µM | – | – | –
Cc1ccc(S(=O)(=O)c2cn(C[C@H](Cc3c[nH]c4ccccc34)NC(=O)c3cn(-c4ccc(C(=O)C(=O)O)cc4)nn3)nn2)cc1 | 7.4 µM | > 60% | 2.1 µM | 2.6 µM | 15.8 µM | –
C#Cc1ccc(-c2ccccc2)cc1 | – | – | – | – | – | > 60%
O=C(O)C(=O)c1ccc(-n2cc(-c3cccc(-c4cn(-c5ccc(C(=O)C(=O)O)cc5)nn4)c3)nn2)cc1 | 77 µM | – | 25 µM | – | – | –
COc1ccc2cc(-c3cn(C[C@H](Cc4c[nH]c5ccccc45)NC(=O)c4cn(-c5ccc(C(=O)C(=O)O)cc5)nn4)nn3)ccc2c1 | 5.7 µM | > 60% | 2.1 µM | 2.6 µM | 16.8 µM | –
C#Cc1ccc(C#C)cc1 | – | – | – | – | – | > 60%
C#CC(=O)N[C@H](CO)Cc1c[nH]c2ccccc12 | – | – | – | – | – | > 60%
O=C(O)C(=O)c1ccc(-n2cc(-c3ccc(-c4ccccc4)cc3)nn2)cc1 | 84 µM | – | 45 µM | – | – | –
O=C(O)C(=O)c1ccc(-n2cc(C(=O)N[C@@H](Cc3c[nH]c4ccccc34)Cn3cc(-c4cccc(-c5cn(C[C@H](Cc6c[nH]c7ccccc67)NC(=O)c6cn(-c7ccc(C(=O)C(=O)O)cc7)nn6)nn5)c4)nn3)nn2)cc1 | 4.1 µM | > 60% | 1.3 µM | 1.8 µM | 8.5 µM | –
